Measured values from ChEMBL document CHEMBL1140581, “Structure-activity relationship study of [1,2,3]thiadiazole necroptosis inhibitors” (Bioorg Med Chem Lett, 2007).
Calls of active or inactive are those of the source. The calls are words filed in the database; no cut-off is given here.

Legend:
[1] = system: Jurkat; test: Inhibition of TNF-alpha-induced necroptosis in FADD-deficient human Jurkat T cells after 24 hrs; format: functional, cell-based
In short: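 FADD-deficient human Jurkat T cells at 5×10^5 cells/mL, 24 h at 37 °C, 5% CO2, with 10 ng/mL human TNF-α plus compound at eleven concentrations (0.030–100 μM), each in duplicate. DMSO stocks diluted in DMSO; final DMSO 0.5%. Viability by luminescent ATP assay (CellTiter-Glo), expressed as signal with TNF-α plus compound over signal with compound alone. EC50 from the dose series.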

[2] = system: L929; test: Inhibition of zVAD-induced necroptosis in […] assessed as cell viability at 30 uM after 24 hrs by ATP-based assessement method; format: functional
In short: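 L929 cells treated 24 h with 100 μM zVAD.fmk as the necroptotic stimulus, compound at 30 μM. ATP-based viability, normalized to compound-only cells without stimulus (100%). N = 2, standard deviation.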

[3] = system: L929; test: Inhibition of TNF-alpha-induced necroptosis in […] assessed as cell viability at 30 uM after 24 hrs by ATP-based assessement method; format: functional
In short: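 L929 cells given 10 ng/mL human TNF-α for 24 h with compound at 30 μM. ATP-based viability, normalized to compound-only cells without stimulus (100%). N = 2, standard deviation.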

[4] = system: Jurkat; test: Inhibition of TNF-alpha-induced necroptosis in FADD-deficient human Jurkat T cells assessed as cell viability at 30 uM after 24 hrs by ATP-based assessement method; format: functional
In short: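 FADD-deficient Jurkat cells exposed 24 h to 10 ng/mL human TNF-α with compound at 30 μM. Viability by ATP-based luminescence, normalized to cells given compound without the necroptotic stimulus (set as 100%). N = 2, standard deviation.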

[5] = system: Fibroblast; test: Inhibition of TNFalpha and zVAD-induced necroptosis in SV40-transformed mouse adult lung fibroblasts assessed as cell viability at 30 uM after 24 hrs by ATP-based assessement method; format: functional
In short: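 SV40-transformed mouse adult lung fibroblasts stimulated 24 h with 10 ng/mL human TNF-α plus 100 μM zVAD.fmk, compound at 30 μM. ATP-based viability, normalized to compound-treated cells without stimulus (100%). N = 2, standard deviation.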

Compound	EC50 [1] [µM]	other results
O=C(NCc1c(Cl)cccc1Oc1ccccc1)c1snnc1C1CC1	> 100	–
CC(C)c1nnsc1C(=O)NCc1c(F)cccc1Cl	0.58	–
O=C(NCc1c(F)ccc(Cl)c1F)c1snnc1C1CC1	0.18	–
O=C(NCCc1c(F)cccc1Cl)c1snnc1C1CC1	27	–
O=C(NCc1ccccn1)c1snnc1C1CC1	40	–
Cc1nc(-c2ccc(Cl)cc2)sc1C(=O)NCc1c(F)cccc1Cl	> 100	–
Cc1nnsc1C(=O)NCc1c(F)cccc1Cl	1	–
Cc1c(S(=O)(=O)c2ccc(Cl)cc2)csc1C(=O)NCc1c(F)cccc1Cl	> 100	–
O=C(NC(=O)c1c(F)cccc1Cl)c1snnc1C1CC1	> 100	–
Cc1ccsc1C(=O)NCc1c(F)cccc1Cl	7	–
Cc1csc(C(=O)NCc2c(F)cccc2Cl)c1Cl	3.9	–
O=C(NCc1c(F)cccc1Cl)c1sccc1Cl	9.6	–
COc1ccc([C@H]2C3CCc4ccc(OC)cc4C3=NN2C(C)=O)cc1 (stereo not given in full)	–	Activity [2]: inactive; Activity [3]: Active; Activity [4]: Active
Cc1nnsc1C(=O)N(C)Cc1c(F)cccc1Cl	11	–
O=C(NCc1c(F)cccc1Cl)c1snnc1C1CC1	0.5	–
Cc1csc(C(=O)NCc2c(F)cccc2Cl)c1	3.7	–
Cc1c(Br)csc1C(=O)NCc1c(F)cccc1Cl	1.3	–
COc1ccccc1CNC(=O)c1snnc1C	> 100	–
O=C(NCc1c(F)cccc1Cl)c1snnc1-c1ccccc1	> 100	–

Compound	EC50 [1] [µM]	other results
O=C(NCc1ccccc1F)c1snnc1C1CC1	1.5	–
Cc1nc(C)c(C(=O)NCc2c(F)cccc2Cl)s1	> 100	–
O=C(NCc1c(F)cccc1C(F)(F)F)c1snnc1C1CC1	> 100	–
Fc1cccc(Cl)c1CNCc1snnc1C1CC1	> 100	–
Cc1ccc(C(=O)NCc2c(F)cccc2Cl)s1	3.9	–
Cc1nnsc1C(=O)NCc1c(F)cccc1F	3.5	–
O=C(NCc1c(F)cccc1Cl)c1cccs1	9.4	–
C[C@H](NC(=O)c1snnc1C1CC1)c1c(F)cccc1Cl	0.28	Activity [5]: Active; Activity [2]: inactive; Activity [3]: Active; Activity [4]: Active
CCOc1ccsc1C(=O)NCc1c(F)cccc1Cl	> 100	–
Cc1c(C#N)csc1C(=O)NCc1c(F)cccc1Cl	1.2	–
Cc1ccoc1C(=O)NCc1c(F)cccc1Cl	13	–
Cc1cccc(Cl)c1CNC(=O)c1snnc1C1CC1	10	–
CN1C(=O)N[C@H](Cc2c[nH]c3c(Cl)cccc23)C1=O	–	Activity [5]: Active; Activity [2]: Active; Activity [3]: Active; Activity [4]: Active
O=C(NCc1cccc2ccccc12)c1snnc1C1CC1	> 100	–
CC(NC(=O)c1snnc1C1CC1)c1c(F)cccc1Cl (stereo not given)	0.4	–
C[C@@H](NC(=O)c1snnc1C1CC1)c1c(F)cccc1Cl	> 100	–
CCCCC(NC(=O)c1snnc1C1CC1)c1c(F)cccc1Cl (stereo not given)	> 100	–
O=C(NCc1c(F)cccc1Cl)c1snnc1C1CCC1	0.6	–
Cc1ccccc1CNC(=O)c1snnc1C	27	–

Compound	EC50 [1] [µM]	other results
CCCc1nnsc1C(=O)NCc1c(F)cccc1Cl	4.1	–
O=C(Nc1c(F)cccc1F)c1snnc1C1CC1	> 100	–
Cc1nnccc1C(=O)NCc1c(F)cccc1Cl	> 100	–
CN(Cc1c(F)cccc1Cl)C(=O)c1snnc1C1CC1	16	–
Cc1ncoc1C(=O)NCc1c(F)cccc1Cl	> 100	–
O=C(NCc1ncccc1F)c1snnc1C1CC1	9.6	–
CC(C)(NC(=O)c1snnc1C1CC1)c1c(F)cccc1Cl	> 100	–
O=C(NCc1c(F)cccc1Cl)c1snnc1C1CCCC1	1.9	–
O=C(NCc1c(F)ccc(F)c1Cl)c1snnc1C1CC1	0.52	–
O=C(NCc1c(F)cccc1F)c1snnc1C1CC1	1.5	–
O=C(NC(c1ccccc1)c1c(F)cccc1Cl)c1snnc1C1CC1 (stereo not given)	> 100	–
CC(C)(C)c1nnsc1C(=O)NCc1c(F)cccc1Cl	18	–
O=C(NCc1c(F)cccc1Cl)c1sccc1C1CC1	5.1	–
O=C(NCc1c(F)cccc1Cl)c1snnc1C1CCCCC1	6	–
O=C(NCc1c(Cl)cccc1Cl)c1snnc1C1CC1	6	–
Cc1ncsc1C(=O)NCc1c(F)cccc1Cl	20	–
Cc1ccsc1C(=O)NC(C)c1c(F)cccc1Cl (stereo not given)	3.9	–
N#Cc1cccc(Cl)c1CNC(=O)c1snnc1C1CC1	> 100	–
